Measurements as given in ChEMBL document CHEMBL1765040, “Synthesis and antiviral activity of N9-[3-fluoro-2-(phosphonomethoxy)propyl] analogues derived from N6-substituted adenines and 2,6-diaminopurines” (Bioorg Med Chem, 2011).
pEC50: −log10 of the molar value. Activity calls are given as the source filed them. The calls are words filed in the database; no cut-off is given here.

Assays:
[1] = Cytotoxicity against human MT4 cells; type: cell-based
[2] = tested on: Human immunodeficiency virus 1; experiment: Antiviral activity against HIV1 infected in human MT4 cells assessed as inhibition of virus-induced cytopathicity; type: functional, organism-based; settings: Human immunodeficiency virus 1, MT4
[3] = Cytotoxicity against human CEM cells assessed as minimum concentration required for morphological alteration by microscopic analysis; type: cell-based, CCRF-CEM
[4] = Cytotoxicity against human CEM cells assessed as inhibition of cell proliferation after 72 hrs by coulter counter analysis; type: cell-based, CCRF-CEM
Outline: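 CEM cells, (5–7.5) × 10^4 per well, with test compound, grown 72 h at 37 °C in humidified CO2 atmosphere; cells counted by Coulter counter. IC50 is the concentration inhibiting proliferation by 50%.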

[5] = tested on: Human immunodeficiency virus 1; experiment: Antiviral activity against HIV1 3B infected in human CEM cells assessed as inhibition of virus-induced syncytium formation after 4 to 5 days by microscopic analysis; type: functional, organism-based; settings: Human immunodeficiency virus 1, 3B, CCRF-CEM
Outline: (§1)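 CEM cells (~3 × 10^5 cells/mL) infected with 100 CCID50 per mL of HIV-1(IIIB) or HIV-2(ROD), with compound dilutions; 4–5 days at 37 °C, humidified CO2 atmosphere. Giant (syncytium) cell formation scored microscopically; EC50 is the concentration inhibiting giant cell formation by 50%.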

[6] = tested on: Human immunodeficiency virus 2; experiment: Antiviral activity against HIV2 ROD infected in human CEM cells assessed as inhibition of virus-induced syncytium formation after 4 to 5 days by microscopic analysis; type: functional, organism-based; settings: Human immunodeficiency virus 2, ISOLATE ROD, CCRF-CEM; outline: as §1
[7] = tested on: Moloney murine sarcoma virus; experiment: Antiviral against Moloney murine sarcoma virus infected in mouse C3H/3T3 cells assessed as inhibition of virus-induced cell transformation after 6 days post infection by microscopic analysis; type: functional, organism-based; settings: C3H/3T3, 144 h
Outline: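 Murine embryo fibroblast C3H/3T3 monolayers infected with 75 focus-forming units of MSV, with test compound; transformation examined microscopically at day 6 postinfection. EC50 is the concentration inhibiting MSV-induced transformation by 50%.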

[8] = biological target: N6-methyl-AMP deaminase, ADAL (Homo sapiens) (UniProt Q6DHV7); experiment: Activity at human recombinant N6-methyl-AMP deaminase assessed as reaction rate after 60 mins by HPLC analysis
Sequence of N6-methyl-AMP deaminase, ADAL (Homo sapiens) (Q6DHV7 whole entry, looked up): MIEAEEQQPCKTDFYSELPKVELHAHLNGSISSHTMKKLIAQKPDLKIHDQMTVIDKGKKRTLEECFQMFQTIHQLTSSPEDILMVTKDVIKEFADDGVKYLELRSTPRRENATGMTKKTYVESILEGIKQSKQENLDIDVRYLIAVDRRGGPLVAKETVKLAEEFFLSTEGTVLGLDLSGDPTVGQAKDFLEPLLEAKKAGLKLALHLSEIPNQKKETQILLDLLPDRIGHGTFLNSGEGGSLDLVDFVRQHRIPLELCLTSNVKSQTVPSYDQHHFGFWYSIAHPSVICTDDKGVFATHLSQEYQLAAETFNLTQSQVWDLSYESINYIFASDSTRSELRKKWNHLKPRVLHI

| pEC50 [5] | pEC50 [6] | pEC50 [7] | Activity [8] | Structure (SMILES) | CC50 [1] [µM] | pEC50 [2] | MCC [3] [µM] | CC50 at 72 h [4] [µM] |
| --- | --- | --- | --- | --- | --- | --- | --- | --- |
| – | – | – | – | Nc1nc(O)c2ncn(C[C@H](CF)OCP(=O)(O)O)c2n1 | > 300 | 5.23 | – | – |
| < 4.00 | < 4.00 | < 4.70 | – | Nc1nc(N2CCCC2)c2ncn(C[C@@H](CF)OCP(=O)(O)O)c2n1 | – | – | ≥ 100 | > 100 |
| < 4.00 | < 4.00 | < 4.00 | – | COCCNc1nc(N)nc2c1ncn2C[C@H](CF)OCP(=O)(O)O | – | – | > 100 | > 100 |
| 4.29 | 3.99 | < 4.70 | 23.6 nmol/min/mg | CN(C)c1nc(N)nc2c1ncn2C[C@H](CF)OCP(=O)(O)O | – | – | ≥ 100 | > 287 |
| 5.34 | 5.49 | – | – | C[C@H](Cn1cnc2c(N)ncnc21)OCP(=O)(O)O [TENOFOVIR ANHYDROUS] | – | – | > 100 | > 250 |
| – | – | – | – | Nc1nc(N)c2ncn(C[C@H](CF)OCP(=O)(O)O)c2n1 | > 300 | 5.37 | – | – |
| < 3.56 | < 3.56 | < 4.00 | inactive | CCCNc1nc(N)nc2c1ncn2C[C@@H](CF)OCP(=O)(O)O | – | – | ≥ 100 | > 276 |
| – | – | – | – | Nc1nc(N)c2ncn(C[C@@H](CF)OCP(=O)(O)O)c2n1 | > 300 | 4.82 | – | – |
| 4.74 | 4.44 | 4.16 | 5.64 nmol/min/mg | C=CCNc1nc(N)nc2c1ncn2C[C@H](CF)OCP(=O)(O)O | – | – | > 100 | > 278 |
| 4.59 | 4.95 | 5.16 | 1.98 nmol/min/mg | Nc1nc(NC2CC2)c2ncn(C[C@@H](CF)OCP(=O)(O)O)c2n1 | – | – | > 100 | > 278 |
| – | – | – | – | Nc1nc(O)c2ncn(C[C@@H](CF)OCP(=O)(O)O)c2n1 | 103 | 5.41 | – | – |
| < 4.00 | < 4.00 | < 4.00 | – | CCN(CC)c1nc(N)nc2c1ncn2C[C@H](CF)OCP(=O)(O)O | – | – | > 100 | > 100 |
| < 4.00 | < 4.00 | < 4.00 | – | CN(C)CCNc1nc(N)nc2c1ncn2C[C@@H](CF)OCP(=O)(O)O | – | – | > 100 | > 100 |
| < 4.00 | < 4.00 | < 4.00 | – | COCCNc1nc(N)nc2c1ncn2C[C@@H](CF)OCP(=O)(O)O | – | – | > 100 | > 100 |
| 4.85 | 4.64 | 4.30 | 64.5 nmol/min/mg | Nc1nc(NC2CC2)c2ncn(C[C@H](CF)OCP(=O)(O)O)c2n1 | – | – | > 100 | > 278 |
| 4.38 | 4.65 | < 4.00 | 4.17 nmol/min/mg | CCCNc1nc(N)nc2c1ncn2C[C@H](CF)OCP(=O)(O)O | – | – | > 100 | > 276 |
| < 4.00 | < 4.00 | < 4.00 | – | Nc1nc(N2CCCC2)c2ncn(C[C@H](CF)OCP(=O)(O)O)c2n1 | – | – | > 100 | > 100 |
| < 3.59 | 3.94 | 4.35 | 8.07 nmol/min/mg | CN(C)c1nc(N)nc2c1ncn2C[C@@H](CF)OCP(=O)(O)O | – | – | > 100 | > 255 |
| < 3.61 | < 3.61 | < 4.00 | inactive | C=CCNc1nc(N)nc2c1ncn2C[C@@H](CF)OCP(=O)(O)O | – | – | > 100 | > 247 |
| < 4.00 | < 4.00 | < 4.00 | – | CCN(CC)c1nc(N)nc2c1ncn2C[C@@H](CF)OCP(=O)(O)O | – | – | > 100 | > 100 |
| < 4.28 | – | – | – | CN(C)CCNc1nc(N)nc2c1ncn2C[C@H](CF)OCP(=O)(O)O | – | – | – | > 53 |

| Structure (SMILES) | pEC50 [5] | pEC50 [6] | pEC50 [7] | Activity [8] | CC50 [1] [µM] | pEC50 [2] | MCC [3] [µM] | CC50 at 72 h [4] [µM] |
| --- | --- | --- | --- | --- | --- | --- | --- | --- |
| Nc1ncnc2c1ncn2CCOCP(=O)(O)O [ADEFOVIR] | 5.13 | 5.15 | 5.68 | – | – | – | ≥ 100 | ≥ 250 |
